This is an account of results in ChEMBL document CHEMBL4513216, “Probing the Open Global Health Chemical Diversity Library for Multistage-Active Starting Points for Next-Generation Antimalarials” (ACS Infect Dis, 2020).

The data set in a line: Toxicity liver stage against HepG2, at 10uM. On the set-up: test concentration 10 uM, cell line HepG2-A16-CD81EGFP. In kind it is cell-based. As to conditions: human, HepG2-A16-CD81EGFP cells; read-out: INHIBITION
In short, it runs like this:
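Uninfected HepG2-A16-CD81EGFP cells, 3 × 10^3 per well, 1536-well, plated on prespotted compound at 10 μM final, parasite-free screening media added to match infected plates; puromycin 10 μM positive, DMSO 0.5% negative; run in parallel with 48 h PbLuc assay at 37 °C, 5% CO2; viability by CellTiter-Glo luminescence, normalized to controls.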
Turning to `CCN(CC)S(=O)(=O)c1cc(Br)ccc1OC`, the cytotoxicity at 10 µM turned out to be 0.58%.

With `Cc1ccc(CN2CC[C@H](c3nnc(-c4ccco4)o3)C2)cc1`, the cytotoxicity at 10 µM was -2.25%.

Consider `Cc1cccc2c1nc1n2[C@@H](CNC(=O)Cc2ccccc2)COC1`, for which the cytotoxicity at 10 µM is -5.12%.

As for `COCCN1C[C@H]2CN(C(=O)NC(C)C)CCN2C1=O`, the cytotoxicity at 10 µM amounted to 2.6%. With `COCC(=O)N1CCN(S(=O)(=O)c2ccccc2)[C@@H](C(=O)OC)C1` the figure was 1.03%. The figure for `CSCC(C)(O)CNS(=O)(=O)c1cccc(Cl)c1` (centres undefined) is -0.396%; for `O=C(c1cscn1)N1CCC2(CCCN(CCOc3ccccc3)C2)C1` (centres undefined) it is 1.38%. For `Cc1ncnc2c1CCN(C(=O)c1ccsc1)CC2`, the cytotoxicity at 10 µM is -0.443%. As for `CCN(CC)CC1CN(Cc2ccco2)Cc2nccn2C1` (centres undefined), the cytotoxicity at 10 µM is -139%. With `COC(=O)CNC(=O)CSCc1nc(O)c2cc(C)sc2n1`, the cytotoxicity at 10 µM was found to be 1.45%. For the compound `COCCN(Cc1ccoc1)C(=O)c1ccccc1Cl`, the cytotoxicity at 10 µM worked out at 9.12%. The figure for `CNC(=O)[C@@]12CCC3(CCN(S(C)(=O)=O)CC3)[C@@H]1CN(S(C)(=O)=O)C2` is -16.1%; for `COCCCNC(=O)C(C)n1cc(Br)cn1` (centres undefined) it is 12.2%. As to `Cc1cc2[nH]c(O)nc2cc1NCc1ccccc1`, the cytotoxicity at 10 µM was 16%.

With `Cc1cc(C(=O)N(C)Cc2cccs2)nc(N2CCCC2)n1`, the cytotoxicity at 10 µM was found to be 7.85%.

In the case of `CC1CCC(NC(=O)c2nn(C)cc2I)CC1` (centres undefined), the cytotoxicity at 10 µM is 11.8%.

With `CC(C)c1[nH]c2ncccc2c1CN1CCN(S(=O)(=O)N(C)C)CC1`, the cytotoxicity at 10 µM turned out to be 3.33%.

In the case of `CN(C)S(=O)(=O)N1CCC(c2ccncc2)CC1`, the cytotoxicity at 10 µM was -27.6%. With `c1ccc(N2CCOC(Cc3cccnc3)C2)cc1` (centres undefined), the cytotoxicity at 10 µM was -26.3%.

As to `CCn1cc(NC(=O)N2CCN(CCSc3ccccc3)CC2)cn1`, the cytotoxicity at 10 µM was -0.095%. The figure for `CC(c1cccc(Cl)c1)N1CCN(S(C)(=O)=O)CC1` (centres undefined) is 1.81%; for `CS(=O)(=O)c1ccc(NCc2ccc(F)cc2)cn1` it is 8.08%; for `N#Cc1cc(S(N)(=O)=O)ccc1N1CCN(c2ccccc2)CC1` it is -3.54%. On to `O=c1cc(CN(CCO)C2CC2)nc2ccccn12`, for which the cytotoxicity at 10 µM was -1.05%. For `CN(C)C(=O)Cc1ccc(NCc2nccn2C)cc1`, the cytotoxicity at 10 µM was -8.73%. The figure for `CCCN(Cc1cnn(C)c1)S(=O)(=O)c1ccc(F)c(C#N)c1` is 6.69%. With `OCc1cccc(CNCc2cccc3c2OCCO3)c1` the figure was 4.25%.

On to `CC(O)CN1CCC(CNCc2cn(-c3ccccc3)nn2)CC1` (centres undefined), for which the cytotoxicity at 10 µM was 3.31%. With `N#Cc1ccnc(N2CCN(C3CCOC3=O)CC2)c1` (centres undefined) the figure was -1.98%. With `Cc1cc(C(=O)NCC(O)CN2CCCC2=O)ccc1F` (centres undefined) the figure was 5.24%; with `Cc1nc(CN2CCN(CCCc3nc4ccccc4o3)CC2)no1`, 9.13%. `Cc1nc(CN2CCN(CCCc3ccccc3)CC2)no1`: the cytotoxicity at 10 µM was found to be 11.7%. `Cc1noc(C(C)N(C)Cc2ccco2)n1` (centres undefined): the cytotoxicity at 10 µM worked out at 6.6%. With `O=C(NCCc1cccnc1)NC1CCOC2(CCCCC2)C1` (centres undefined) the figure was -16.3%; with `CC(C)N(CCNC(=O)N1CCCC(N(C)C)C1)C1CC1` (centres undefined), -0.211%; with `COCCC(=O)N1CCC(Nc2ncc(Cl)cn2)CC1`, -6.74%. The figure for `Cc1ccc(NS(=O)(=O)c2ccc(C#N)cc2)c(CN(C)C)c1` is -8.51%; for `COc1ccc(Oc2ccc(CNC(=O)C3CCS(=O)(=O)C3)cn2)cc1` (centres undefined) it is -2.22%. `CC(=O)NCCC(=O)NCCCOc1c(C)cccc1C`: the cytotoxicity at 10 µM was -4.81%.

Regarding `CN(C)c1nccc(CNC(=O)NC(C)(C)C)n1`, the cytotoxicity at 10 µM is -7.36%. With `CCN(CC1CN(Cc2ccccn2)CCO1)c1cccnn1` (centres undefined) the figure was -6.95%.

For `CC(=O)Nc1ccc(CN2CCOC2=O)cc1`, the cytotoxicity at 10 µM was -6.24%.

As for `Cc1cccc(NCC(=O)Nc2cc(F)ccc2F)c1C(N)=O`, the cytotoxicity at 10 µM turned out to be 7.53%. The figure for `COc1ncc(C)cc1NC(=O)COc1ccccc1F` is -9.52%. With `Cc1cc(N2CCCC2Cn2nc(C)cc2C)n2ncnc2n1` (centres undefined) the figure was -2.74%; with `Cn1nnnc1SCCC(=O)NCC(C)(C)c1ccccc1F`, 5.68%.

In the case of `CN(C)C1CN(C(=O)Nc2cccc(OC(F)F)c2)C1`, the cytotoxicity at 10 µM was -0.317%. Turning to `N#Cc1cnc(NCc2ccc(C(=O)NC3CC3)cc2)c(Cl)c1`, the cytotoxicity at 10 µM was -0.18%. The figure for `Fc1cccc2[nH]c(CN3CCn4c(nnc4C4CC4)C3)nc12` is -5.07%; for `O=C(c1c(O)cnc2ccccc12)N1CCN(CC(F)F)CC1` it is -2.22%. With `CC(NC(=O)N1CCN(c2cccs2)CC1)c1ccc(C#N)cc1` (centres undefined), the cytotoxicity at 10 µM came out at 11.4%. Turning to `CN(CC(C)(C)O)C(=O)Nc1ccc(F)c(-n2cccc2)c1`, the cytotoxicity at 10 µM was -9.3%. With `COc1cccc(CN(C)Cc2ccc(C#N)cc2)c1OC` the figure was -8.34%. With `NS(=O)(=O)CCNC(=O)c1ccc(-c2ccc(F)cc2)cc1F` the figure was -3.62%.

In the case of `CC(COc1ccc(F)cc1F)NC(=O)NCCN1CCOCC1` (centres undefined), the cytotoxicity at 10 µM is -10.9%. With `CN(C)C(=O)N1CCCC2(CCN(c3ccsc3)C2=O)C1` (centres undefined), the cytotoxicity at 10 µM was -72.5%. For the compound `Cc1nc(N(C)C)ncc1C(=O)NCCc1csc(-c2cnccn2)n1`, the cytotoxicity at 10 µM was -5%.

Take `COc1cccc(Cn2ncnc2CCSC)c1`: the cytotoxicity at 10 µM is -1.22%. With `Cc1noc(C)c1CCCNC(=O)C1CCN(C(C)C)CC1` the figure was -7.01%; with `COc1cc(N2C[C@@H](C)[C@](O)(C3CC3)C2)ncn1`, -0.714%. The figure for `CCCN1CCN(C(=O)Nc2ccccc2Cl)[C@H]2CS(=O)(=O)C[C@H]21` is 1.54%; for `CC(C)NS(=O)(=O)c1cc(C(=O)O)cc(-c2ccccc2CO)c1` it is 0.555%; for `COCCNS(=O)(=O)c1cccc2c1CN(C(=O)c1cnccn1)CC2` it is -0.432%. With `Cc1noc(-c2ccc(N3CCCC(C(=O)c4nccn4C)C3)nc2)n1` (centres undefined) the figure was -6.58%. With `CC(C)(O)CCc1ccc(C(=O)NCC2CCCOC2)cc1` (centres undefined), the cytotoxicity at 10 µM is 0.445%. The figure for `Cc1nccn1CCN(C)C(=O)c1cn(-c2ccccc2)nn1` is -0.651%; for `Cc1ccccc1C(C(=O)NCCSC(F)(F)F)N(C)C` (centres undefined) it is 8.25%. With `O=C(NCc1ccco1)c1cc(N2CC[C@@H](O)C2)ccn1` the figure was -2.93%; with `CN(C)C(=O)N1CCN(Cc2ccccc2)[C@@H]2CS(=O)(=O)C[C@@H]21`, -12.6%.

`CCn1c(CN2CCCC2)nnc1C1CCN(Cc2ccc(C)o2)CC1`: the cytotoxicity at 10 µM was -14.8%. The figure for `CCOCC(O)CN1CCN(C(=O)c2cccc(OC)c2)CC1` (centres undefined) is -0.874%; for `CC(=O)N1CCCC(C(=O)NCCOc2cc(C)cc(C)c2)C1` (centres undefined) it is -3.43%. With `Cc1ccc(CNC(=O)Nc2nccs2)cn1` the figure was -23.8%.

Take `CC(C)c1nc(CN2CCOC(Cn3cncn3)C2)cs1` (centres undefined): the cytotoxicity at 10 µM was -4.39%.

As to `N#Cc1ccc(CN2CCCCC2Cn2cccn2)cc1` (centres undefined), the cytotoxicity at 10 µM was -8.96%. With `CCS(=O)(=O)N1CCC(NC(=O)c2ccccc2O)CC1`, the cytotoxicity at 10 µM is -7.27%. With `Cc1ccc2oc(C(=O)N3CCCC(n4cccn4)C3)cc2n1` (centres undefined) the figure was -3.89%; with `CCCc1nc(CN2CCCC2c2cnn(C)c2)cs1` (centres undefined), 0.441%; with `Cc1nc(C)n(CC2CCCN2CCOc2ccc(F)cc2)n1` (centres undefined), 3.06%.

As for `CN1CCOC(CNC(=O)Cc2coc(-c3ccccc3)n2)C1` (centres undefined), the cytotoxicity at 10 µM is -25.1%.

Consider `CN(Cc1ccc(N(C)C)cc1)C(=O)NCc1nnc2n1CCC2`, for which the cytotoxicity at 10 µM was -21%. With `CC1CN(C)CCN1Cc1cccc(C(=O)N(C)C)c1` (centres undefined) the figure was -0.192%; with `CC(C)n1ccnc1CN1CCCN(C(=O)CC2CCCO2)CC1` (centres undefined), -12.8%; with `CS(=O)(=O)c1ccc(CNc2nccc(C(F)(F)F)n2)cc1`, -23.2%. Take `Cc1ccc(OCCN(C)C(C)c2cccc(S(N)(=O)=O)c2)cc1` (centres undefined): the cytotoxicity at 10 µM was -29.3%. With `Cc1ccoc1C(=O)NC1CCN(C(=O)Nc2ccccn2)CC1`, the cytotoxicity at 10 µM came out at 1.97%. As to `CCc1nc(C2CCCN(C(=O)c3ccc(OC)cc3)C2)no1` (centres undefined), the cytotoxicity at 10 µM is -15.6%. For `Cc1cnc(C(=O)Nc2cc(F)ccc2OCC2CCCO2)cn1` (centres undefined), the cytotoxicity at 10 µM is -4.83%. With `CC(O)CN1CCN(C(=O)c2cccc3[nH]ncc23)CC1` (centres undefined) the figure was -20.5%. On to `CCc1cnc(CN(C(C)=O)C2CCN(CCc3cnn(C)c3)C2)o1` (centres undefined), for which the cytotoxicity at 10 µM is -5.85%. The figure for `O=C(CN1CCCCC1Cn1cncn1)NCc1ccccn1` (centres undefined) is -4.02%; for `Cc1nc(C)c(C(=O)OCCNc2ncccc2C#N)s1` it is -7.32%.

For the compound `CNC(=O)[C@@H]1CN(C(=O)C2CCC2)C[C@H]1c1ccnc(N2CCCC2)n1`, the cytotoxicity at 10 µM was -3.21%. The figure for `COc1cccc(N2C(=O)CC3(CCCNC3)C2=O)c1` (centres undefined) is 1.52%; for `Oc1cc(C2CCNCC2)nc(-c2ccsc2)n1` it is 4.06%; for `Cc1cc(CN2CC[C@H]3C(=O)N(c4ccccc4)CCO[C@H]3C2)no1` it is -5.59%. Take `CS(=O)(=O)N[C@@H]1CCO[C@]2(CCN(CC3CCOCC3)C2)C1`: the cytotoxicity at 10 µM is -132%.

For `CC(=O)c1cc(CN2C[C@@H]3CC[C@H]2CN(Cc2c(C)noc2C)C3)cs1`, the cytotoxicity at 10 µM is -1.43%. With `CNc1nc2cn(CCc3ccccc3)c(=O)c-2c[nH]1` the figure was 7.77%.
